Among the data in ChEMBL document CHEMBL3751704, “Diarylthiophenes as inhibitors of the pore-forming protein perforin” (Bioorg Med Chem Lett, 2016) are inhibition values, retold here.

The experiment addresses T1, Perforin-1 (Homo sapiens) (UniProt P14222).
T1 sequence (whole entry): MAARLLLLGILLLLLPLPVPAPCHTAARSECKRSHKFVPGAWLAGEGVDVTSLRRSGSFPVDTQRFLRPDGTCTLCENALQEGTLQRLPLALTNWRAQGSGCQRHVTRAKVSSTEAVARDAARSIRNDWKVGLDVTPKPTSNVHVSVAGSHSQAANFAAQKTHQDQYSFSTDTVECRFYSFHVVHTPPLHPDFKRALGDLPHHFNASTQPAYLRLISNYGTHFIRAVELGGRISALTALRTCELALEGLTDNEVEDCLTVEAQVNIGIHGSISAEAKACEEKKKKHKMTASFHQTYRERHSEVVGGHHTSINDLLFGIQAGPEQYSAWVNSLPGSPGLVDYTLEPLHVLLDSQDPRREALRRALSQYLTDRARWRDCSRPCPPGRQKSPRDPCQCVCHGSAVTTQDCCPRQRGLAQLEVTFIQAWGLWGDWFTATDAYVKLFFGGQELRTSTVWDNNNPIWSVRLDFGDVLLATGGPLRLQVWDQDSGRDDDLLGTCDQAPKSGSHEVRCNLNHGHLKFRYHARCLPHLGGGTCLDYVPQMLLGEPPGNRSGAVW
The experiment can be described thus: Inhibition of perforin released from human KHYG-1 NK cells assessed as inhibition of perforin mediated lysis of human K562 cells at 20 uM by measuring 51Cr release incubated for 20 mins by gamma counting analysis relative to control. The settings on record: in the assay text read “incubated for 30 mins” for “incubated for 20 mins”. It is filed as cell-based. The gist of the method: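 KHYG-1 human NK effector cells preincubated with inhibitor (20 μM) in medium for 30 min at room temperature. 51Cr-labelled K562 leukaemia target cells then added and incubated 4 h at 37 °C. Lysis read as 51Cr release. Percent inhibition calculated against untreated control.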

The structures appear in SMILES notation. Calls of active or inactive are those of the source. The rule behind the calls is not given here.

`CS(=O)(=O)Nc1ccc(-c2ccc(-c3ccc4c(c3)COC4=O)s2)cc1`: the inhibition result is “inactive”.
